Measurements taken from ChEMBL document CHEMBL1165950, “Design and synthesis of new potent anticancer pyrazoles with high FLT3 kinase inhibitory selectivity” (Bioorg Med Chem, 2010).

Tests used:
Type in all cases: functional
[1] = system: UACC-257; experiment: Cytotoxicity against human UACC257 cells assessed as cell growth at 1 uM after 48 hrs by sulforhodamine B assay; conditions: UACC-257, 48 h, read-out: Activity
[2] = system: OVCAR-4; experiment: Growth inhibition of human OVCAR4 cells after 48 hrs by sulforhodamine B assay; conditions: OVCAR-4, 48 h
In short: (§1)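 NCI 60-cell screen, five-dose mode. Cells grown in RPMI 1640 with 5% FBS and 2 mM L-glutamine and plated at 5000-40,000 cells/well according to doubling time. After 24 h preincubation, a Tz plate was TCA-fixed. Five concentrations (10-fold or 1/2 log dilutions) were applied for 48 h at 37 °C. SRB staining read at 515 nm. IC50 taken from [(Ti-Tz)/(C-Tz)]×100 = 50.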

[3] = Growth inhibition of human […] cells after 48 hrs by sulforhodamine B assay; in short: as §1
[4] = system: COLO 205; experiment: Cytotoxicity against human COLO205 cells assessed as cell growth at 0.001 uM after 48 hrs by sulforhodamine B assay; conditions: COLO 205, 48 h, read-out: Activity
In short: (§2)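 NCI-60 five-dose screen. Cells were grown in RPMI 1640 with 5% FBS and 2 mM L-glutamine, plated at 5000–40,000 cells/well and preincubated for 24 h. Time-zero plates were TCA-fixed. DMSO-solubilized drug was added at five concentrations (10-fold or ½-log serial dilutions) for 48 h at 37 °C, 5% CO2. Cells were TCA-fixed, stained with 0.4% SRB and read at 515 nm. Percent growth used time-zero, control and test absorbances.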

[5] = system: HCT-116; experiment: Cytotoxicity against human HCT116 cells assessed as cell growth at 10 uM; conditions: read-out: Activity
In short: (§3)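 Single-dose NCI-60 screen at 10 µM. Cells were grown in RPMI 1640 with 5% FBS and 2 mM L-glutamine, then treated for 48 h at 37 °C. Protein was measured by SRB staining with absorbance at 515 nm. Percentage growth was recorded, and inhibition percentage was calculated as 100 minus growth percentage.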

[6] = system: A549; experiment: Cytotoxicity against human A549 cells assessed as cell growth at 0.01 uM after 48 hrs by sulforhodamine B assay; conditions: A549, 48 h, read-out: Activity; in short: as §2
[7] = system: OVCAR-8; experiment: Cytotoxicity against human OVCAR8 cells assessed as cell growth at 0.001 uM after 48 hrs by sulforhodamine B assay; conditions: OVCAR-8, 48 h, read-out: Activity
[8] = system: UO-31; experiment: Cytotoxicity against human UO31 cells assessed as cell growth at 1 uM after 48 hrs by sulforhodamine B assay; conditions: UO-31, 48 h, read-out: Activity
[9] = system: Malme-3M; experiment: Cytotoxicity against human MALME-3M cells assessed as cell growth at 0.001 uM after 48 hrs by sulforhodamine B assay; conditions: read-out: Activity
[10] = system: NCI/ADR-RES; experiment: Cytotoxicity against human NCI/ADR-RES cells assessed as cell growth at 10 uM after 48 hrs by sulforhodamine B assay; conditions: read-out: Activity
[11] = system: MDA-MB-435; experiment: Cytotoxicity against human MDA-MB-435 cells assessed as cell growth at 0.001 uM after 48 hrs by sulforhodamine B assay; conditions: MDA-MB-435, 48 h, read-out: Activity
[12] = system: OVCAR-3; experiment: Cytotoxicity against human OVCAR-3 cells assessed as cell growth at 1 uM after 48 hrs by sulforhodamine B assay; conditions: OVCAR-3, 48 h, read-out: Activity
[13] = system: SN12C; experiment: Growth inhibition of human SN12C cells after 48 hrs by sulforhodamine B assay; in short: as §1
[14] = system: DU-145; experiment: Cytotoxicity against human DU145 cells assessed as cell growth at 100 nM after 48 hrs by sulforhodamine B assay; conditions: DU-145, 48 h, read-out: Activity
[15] = system: EKVX; experiment: Cytotoxicity against human EKVX cells assessed as cell growth at 10 uM; conditions: read-out: Activity; in short: as §3
[16] = system: OVCAR-8; experiment: Cytotoxicity against human OVCAR8 cells assessed as cell growth at 10 uM; conditions: read-out: Activity
In short: (§4)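 NCI-60 screen: cells grown in RPMI 1640 with 5% FBS and 2 mM L-glutamine, plated at 5000–40,000 cells/well according to doubling time, and preincubated 24 h at 37 °C, 5% CO2. The single 10 µM dose (DMSO stock) was added, then incubated 48 h. Cells were TCA-fixed and stained with 0.4% SRB, read at 515 nm, and growth % calculated against time-zero and control plates.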

[17] = system: SK-MEL-2; experiment: Cytotoxicity against human SK-MEL-2 cells assessed as cell growth at 1 uM after 48 hrs by sulforhodamine B assay; conditions: SK-MEL-2, 48 h, read-out: Activity
[18] = system: UACC-62; experiment: Growth inhibition of human UACC62 cells after 48 hrs by sulforhodamine B assay; conditions: UACC-62, 48 h; in short: as §1
[19] = system: SK-OV-3; experiment: Cytotoxicity against human SKOV3 cells assessed as cell growth at 10 uM; conditions: read-out: Activity; in short: as §4
[20] = system: T47D; experiment: Cytotoxicity against human T47D cells assessed as cell growth at 10 uM; conditions: read-out: Activity; in short: as §4
[21] = system: HOP-62; experiment: Cytotoxicity against human HOP62 cells assessed as cell growth at 0.001 uM after 48 hrs by sulforhodamine B assay; conditions: HOP-62, 48 h, read-out: Activity
[22] = system: HL-60(TB); experiment: Growth inhibition of human HL-60(TB) cells after 48 hrs by sulforhodamine B assay; conditions: HL-60, 48 h
In short: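 NCI 60-cell SRB screen. Cells in RPMI 1640 with 5% FBS and 2 mM L-glutamine are preincubated 24 h, then exposed to five concentrations (10-fold or 1/2-log dilutions from DMSO stock) for 48 h at 37 °C. Suspension cells are fixed with 80% TCA (final 16%), and A515 is read. IC50 is taken as the concentration where [(Ti−Tz)/(C−Tz)]×100 = 50, i.e. 50% reduction in net protein increase.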

[23] = system: IGROV-1; experiment: Cytotoxicity against human IGROV1 cells assessed as cell growth at 0.001 uM after 48 hrs by sulforhodamine B assay; conditions: IGROV-1, 48 h, read-out: Activity
[24] = system: UO-31; experiment: Cytotoxicity against human UO31 cells assessed as cell growth at 0.01 uM after 48 hrs by sulforhodamine B assay; conditions: UO-31, 48 h, read-out: Activity
[25] = system: NCI-H522; experiment: Cytotoxicity against human NCI-H522 cells assessed as cell growth at 1 uM after 48 hrs by sulforhodamine B assay; conditions: NCI-H522, 48 h, read-out: Activity
[26] = system: SF-295; experiment: Cytotoxicity against human SF295 cells assessed as cell growth at 10 uM; conditions: read-out: Activity; in short: as §4
[27] = system: MCF7; experiment: Cytotoxicity against human MCF7 cells assessed as cell growth at 10 uM; conditions: read-out: Activity; in short: as §4
[28] = system: CAKI-1; experiment: Cytotoxicity against human Caki1 cells assessed as cell growth at 0.001 uM after 48 hrs by sulforhodamine B assay; conditions: CAKI-1, 48 h, read-out: Activity
[29] = read-out: LC50 (the source's name)

SMILES: Cc1cc(O)cc(-c2nn(CC#N)cc2-c2ccnc(-c3ccc(Oc4ccccc4)cc3)c2)c1
- growth at 1 µM [1]: -7%
- GI50 [2]: 4.56 µM
- TGI [2]: 16 µM
- CC50 [2, 29]: 48.6 µM
- GI50 [3]: 2.25 µM
- TGI [3]: 6.52 µM
- CC50 [3, 29]: > 100 µM
- growth at 0.001 µM [4]: 107%
- growth at 10 µM [5]: 25.7%
- growth at 0.01 µM [6]: 88%
- growth at 0.001 µM [7]: 96%
- growth at 1 µM [8]: 19%
- growth at 0.001 µM [9]: 88%
- growth at 10 µM [10]: -52%
- growth at 0.001 µM [11]: 103%
- growth at 1 µM [12]: -63%
- GI50 [13]: 1.8 µM
- LC50 [13]: 9.01 µM
- TGI [13]: 4.02 µM
- growth at 0.1 µM [14]: 86%
- growth at 10 µM [15]: 44.9%
- growth at 10 µM [16]: 37.2%
- growth at 1 µM [17]: 6%
- GI50 [18]: 4.67 µM
- TGI [18]: 18.1 µM
- CC50 [18, 29]: 44.4 µM
- growth at 10 µM [19]: 89.6%
- growth at 10 µM [20]: 14.2%
- growth at 0.001 µM [21]: 93%
- GI50 [22]: 2.25 µM
- LC50 [22]: > 100 µM
- TGI [22]: 5.94 µM
- growth at 0.001 µM [23]: 98%
- growth at 0.01 µM [24]: 85%
- growth at 1 µM [25]: 2%
- growth at 10 µM [26]: 77.7%
- growth at 10 µM [27]: 18.4%
- growth at 0.001 µM [28]: 101%
